The target of series [1] is Bromodomain-containing protein 1 (Homo sapiens, UniProt O95696). The series can be described thus: Inhibition of human BRD1 (E556 to A688 residues) expressed in bacterial expression system by BROMOscan assay.
A short description of series [2]: Half life in mouse at 3 mg/kg, iv. In kind it is ADME, organism-based. The following applies: in vivo.
Series [3] deals with Bromodomain-containing protein 4 (Homo sapiens, UniProt O60885). The series can be described thus: Binding affinity to His-tagged BRD4 BD1-BD2 (K57 to K550 residues) (unknown origin) after 1 hr by Alexa-647-conjugated probe based TR-FRET assay. (TR-FRET usually uses a lanthanide donor and a delayed reading to cut background.)
In another series the target is CREB-binding protein (Homo sapiens, UniProt Q92793). The experiment in a line: Inhibition of human CREBBP (R1081 to G1197 residues) expressed in bacterial expression system by BROMOscan assay.
For series [4], the target named is Bromodomain adjacent to zinc finger domain protein 2B (Homo sapiens, UniProt Q9UIF8). The experiment in a line: Inhibition of human BAZ2B (S2054 to S2168 residues) expressed in bacterial expression system by BROMOscan assay.
Series [5] concerns Mus musculus. The experiment in a line: Toxicity in SCID-Beige mouse assessed as body weight loss at 150 mg/kg, po qd for 21 days measured during compound dosing relative to control. In kind it is organism-based. To be noted: in vivo, 504 h.
The next series deals with T1, Peregrin (Homo sapiens) (UniProt P55201).
T1 sequence (whole entry): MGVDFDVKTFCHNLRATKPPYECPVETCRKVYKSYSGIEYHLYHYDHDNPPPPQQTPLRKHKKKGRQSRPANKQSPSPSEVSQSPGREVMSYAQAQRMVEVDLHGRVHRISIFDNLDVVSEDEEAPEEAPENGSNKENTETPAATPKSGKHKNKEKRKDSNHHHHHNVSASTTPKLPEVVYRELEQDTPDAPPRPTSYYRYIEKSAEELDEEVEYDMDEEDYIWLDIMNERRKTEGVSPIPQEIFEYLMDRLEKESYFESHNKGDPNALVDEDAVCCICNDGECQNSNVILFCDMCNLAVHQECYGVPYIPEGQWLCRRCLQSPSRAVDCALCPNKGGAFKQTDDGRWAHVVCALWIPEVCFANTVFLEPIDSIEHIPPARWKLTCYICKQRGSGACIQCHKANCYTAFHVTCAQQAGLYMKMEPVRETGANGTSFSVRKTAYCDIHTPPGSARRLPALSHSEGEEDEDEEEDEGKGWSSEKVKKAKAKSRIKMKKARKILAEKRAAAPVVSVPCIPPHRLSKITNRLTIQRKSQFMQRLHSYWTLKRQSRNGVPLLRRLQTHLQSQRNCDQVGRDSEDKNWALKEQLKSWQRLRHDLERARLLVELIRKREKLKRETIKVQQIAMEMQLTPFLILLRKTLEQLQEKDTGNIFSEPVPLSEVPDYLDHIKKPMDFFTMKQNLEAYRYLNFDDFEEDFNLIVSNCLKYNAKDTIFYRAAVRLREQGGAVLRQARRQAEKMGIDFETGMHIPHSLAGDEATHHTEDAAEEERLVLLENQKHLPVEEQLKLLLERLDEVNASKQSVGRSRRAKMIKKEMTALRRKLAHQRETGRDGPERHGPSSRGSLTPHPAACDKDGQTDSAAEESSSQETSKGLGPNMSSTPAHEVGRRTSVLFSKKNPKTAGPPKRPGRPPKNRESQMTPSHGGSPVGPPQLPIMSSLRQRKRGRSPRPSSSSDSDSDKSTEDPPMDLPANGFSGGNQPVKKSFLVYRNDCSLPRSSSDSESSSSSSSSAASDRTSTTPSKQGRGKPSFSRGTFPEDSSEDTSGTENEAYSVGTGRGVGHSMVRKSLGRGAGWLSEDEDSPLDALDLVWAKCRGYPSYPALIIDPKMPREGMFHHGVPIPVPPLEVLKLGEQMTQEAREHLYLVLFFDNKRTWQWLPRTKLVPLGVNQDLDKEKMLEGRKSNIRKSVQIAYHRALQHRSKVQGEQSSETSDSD
The experiment in a line: Inhibition of human BRPF1 (E627 to G740 residues) expressed in bacterial expression system at 1 uM by BROMOscan assay.

The target in series [6] is Transcription initiation factor TFIID subunit 1-like (Homo sapiens, UniProt Q8IZX4). The series can be described thus: Inhibition of human TAF1L (Q1523 to D1654 residues) expressed in bacterial expression system by BROMOscan assay.
Another series deals with Protein polybromo-1 (Homo sapiens, UniProt Q86U86). The experiment in a line: Inhibition of human PBRM1 bromodomain 5 (S645 to D766 residues) expressed in bacterial expression system by BROMOscan assay.
Series [7] deals with SWI/SNF-related matrix-associated actin-dependent regulator of chromatin subfamily A member 2 (Homo sapiens, UniProt P51531). The experiment in a line: Inhibition of human SMARCA2 (S1377 to Q1486 residues) expressed in bacterial expression system by BROMOscan assay.
Sequence of SWI/SNF-related matrix-associated actin-dependent regulator of chromatin subfamily A member 2 (P51531 whole entry, the tested form may be a part): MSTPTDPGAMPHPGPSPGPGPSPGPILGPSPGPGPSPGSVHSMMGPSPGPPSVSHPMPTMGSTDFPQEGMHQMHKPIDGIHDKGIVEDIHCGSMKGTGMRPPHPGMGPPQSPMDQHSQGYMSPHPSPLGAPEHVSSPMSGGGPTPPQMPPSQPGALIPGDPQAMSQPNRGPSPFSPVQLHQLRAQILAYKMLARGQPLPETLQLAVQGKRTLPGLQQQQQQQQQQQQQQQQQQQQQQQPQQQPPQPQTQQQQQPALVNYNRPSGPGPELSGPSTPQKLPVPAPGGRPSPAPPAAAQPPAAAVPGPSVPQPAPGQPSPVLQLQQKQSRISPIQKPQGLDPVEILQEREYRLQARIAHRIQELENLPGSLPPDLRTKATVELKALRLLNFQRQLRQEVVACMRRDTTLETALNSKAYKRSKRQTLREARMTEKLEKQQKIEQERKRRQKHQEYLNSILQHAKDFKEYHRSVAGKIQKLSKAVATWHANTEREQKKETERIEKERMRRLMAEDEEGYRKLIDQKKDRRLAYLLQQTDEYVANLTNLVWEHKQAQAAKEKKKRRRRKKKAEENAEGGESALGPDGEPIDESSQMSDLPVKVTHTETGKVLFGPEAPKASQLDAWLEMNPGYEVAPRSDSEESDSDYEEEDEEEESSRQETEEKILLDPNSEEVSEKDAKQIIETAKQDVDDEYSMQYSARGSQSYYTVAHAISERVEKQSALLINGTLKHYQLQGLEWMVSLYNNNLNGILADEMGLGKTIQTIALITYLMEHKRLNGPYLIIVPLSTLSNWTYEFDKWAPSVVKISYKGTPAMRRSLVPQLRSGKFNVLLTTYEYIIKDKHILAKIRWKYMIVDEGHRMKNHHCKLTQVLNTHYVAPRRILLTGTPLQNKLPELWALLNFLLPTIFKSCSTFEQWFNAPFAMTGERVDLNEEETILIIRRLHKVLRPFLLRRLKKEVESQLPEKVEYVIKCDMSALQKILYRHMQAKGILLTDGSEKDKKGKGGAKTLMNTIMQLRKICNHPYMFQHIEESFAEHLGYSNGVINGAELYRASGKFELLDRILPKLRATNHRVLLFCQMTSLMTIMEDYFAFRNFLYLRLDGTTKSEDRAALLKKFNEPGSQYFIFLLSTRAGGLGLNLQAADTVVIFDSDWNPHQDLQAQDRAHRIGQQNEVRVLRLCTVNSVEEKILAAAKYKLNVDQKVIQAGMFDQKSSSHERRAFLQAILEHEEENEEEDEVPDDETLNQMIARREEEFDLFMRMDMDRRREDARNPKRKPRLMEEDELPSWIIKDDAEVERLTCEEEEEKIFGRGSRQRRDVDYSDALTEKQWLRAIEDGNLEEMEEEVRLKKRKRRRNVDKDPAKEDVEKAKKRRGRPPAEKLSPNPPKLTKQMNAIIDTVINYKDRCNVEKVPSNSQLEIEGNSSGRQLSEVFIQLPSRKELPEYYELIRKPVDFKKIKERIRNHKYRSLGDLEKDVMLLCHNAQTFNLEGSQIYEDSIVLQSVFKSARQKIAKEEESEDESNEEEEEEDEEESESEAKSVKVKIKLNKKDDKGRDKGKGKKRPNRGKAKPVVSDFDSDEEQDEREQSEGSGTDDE
Series [8] in a line: Toxicity in po dosed SCID-Beige mouse administered once daily. To be noted: in vivo. In kind it is organism-based. In outline: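 Oral once-daily dosing in mice bearing OPM-2 multiple myeloma xenografts. Tolerability was judged from mean body-weight loss over the course of the study.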
In series [9] the target is Histone acetyltransferase KAT2B (Homo sapiens, UniProt Q92831). The experiment in a line: Inhibition of human PCAF (G715 to D831 residues) expressed in mammalian expression system by BROMOscan assay.
Series [10] deals with SWI/SNF-related matrix-associated actin-dependent regulator of chromatin subfamily A member 4 (Homo sapiens, UniProt P51532). The experiment in a line: Inhibition of human SMARCA4 (A1448 to S1575 residues) expressed in bacterial expression system by BROMOscan assay.
The target in series [11] is Bromodomain-containing protein 9 (Homo sapiens) (UniProt Q9H8M2). The experiment in a line: Inhibition of human BRD9 isoform 1 (R130 to V259 residues) expressed in bacterial expression system at 1 uM by BROMOscan assay relative to control.
Sequence of Bromodomain-containing protein 9 (Homo sapiens) (Q9H8M2 whole entry, the tested form may be a part, canonical isoform): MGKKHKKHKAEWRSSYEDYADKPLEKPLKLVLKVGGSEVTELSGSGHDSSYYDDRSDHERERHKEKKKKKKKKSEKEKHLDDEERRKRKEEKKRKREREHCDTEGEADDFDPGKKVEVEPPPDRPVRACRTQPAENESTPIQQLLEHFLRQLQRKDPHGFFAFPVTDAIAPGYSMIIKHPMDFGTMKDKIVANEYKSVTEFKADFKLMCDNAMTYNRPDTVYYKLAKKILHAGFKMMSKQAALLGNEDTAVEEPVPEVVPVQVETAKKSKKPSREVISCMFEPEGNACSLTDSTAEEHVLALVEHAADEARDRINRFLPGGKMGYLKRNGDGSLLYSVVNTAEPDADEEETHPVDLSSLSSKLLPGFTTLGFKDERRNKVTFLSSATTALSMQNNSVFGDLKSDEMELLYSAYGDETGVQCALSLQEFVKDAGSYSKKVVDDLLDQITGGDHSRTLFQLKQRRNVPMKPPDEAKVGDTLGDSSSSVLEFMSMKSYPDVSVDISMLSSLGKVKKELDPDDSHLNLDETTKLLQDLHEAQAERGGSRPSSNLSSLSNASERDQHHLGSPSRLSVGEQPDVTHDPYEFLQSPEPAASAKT
In series [12] the target is Bromodomain-containing protein 7 (Homo sapiens, UniProt Q9NPI1). The experiment in a line: Inhibition of human BRD7 (L125 to R254 residues) expressed in mammalian expression system by BROMOscan assay.
Sequence of Bromodomain-containing protein 7 (Q9NPI1 whole entry, the tested form may be a part): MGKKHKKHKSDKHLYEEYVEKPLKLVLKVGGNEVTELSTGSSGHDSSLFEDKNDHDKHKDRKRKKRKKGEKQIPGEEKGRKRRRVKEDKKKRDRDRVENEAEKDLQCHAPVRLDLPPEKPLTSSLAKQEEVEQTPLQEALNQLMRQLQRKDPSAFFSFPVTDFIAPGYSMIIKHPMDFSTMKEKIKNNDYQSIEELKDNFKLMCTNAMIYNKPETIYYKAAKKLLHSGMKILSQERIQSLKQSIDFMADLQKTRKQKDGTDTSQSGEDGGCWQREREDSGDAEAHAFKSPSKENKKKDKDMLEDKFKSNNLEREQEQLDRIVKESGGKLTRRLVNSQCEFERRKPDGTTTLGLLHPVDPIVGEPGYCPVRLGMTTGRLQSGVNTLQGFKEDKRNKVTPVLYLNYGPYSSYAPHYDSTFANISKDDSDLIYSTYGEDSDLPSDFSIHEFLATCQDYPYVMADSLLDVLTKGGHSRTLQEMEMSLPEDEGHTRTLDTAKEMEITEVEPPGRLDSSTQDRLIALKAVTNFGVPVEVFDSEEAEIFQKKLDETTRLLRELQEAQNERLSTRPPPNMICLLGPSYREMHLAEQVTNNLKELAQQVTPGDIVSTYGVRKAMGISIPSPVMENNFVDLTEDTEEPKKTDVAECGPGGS
In series [13] the test system is OPM-2. The experiment in a line: Antitumor activity against human OPM2 cells xenografted in SCID-Beige mouse assessed as tumor growth inhibition at 100 mg/kg, po bid for 14 days measured twice per week during compound dosing relative to control. The series is classed as functional. The following applies: OPM-2, po, 336 h, read-out: TGI. On the technique in general: Xenograft models place foreign cells or tissue in a host animal.

For series [14], the target named is Chromatin remodeling regulator CECR2 (Homo sapiens, UniProt Q9BXF3). The experiment in a line: Inhibition of human CECR2 (P423 to D543 residues) expressed in bacterial expression system by BROMOscan assay.
Series [15] addresses Histone acetyltransferase KAT2A (Homo sapiens, UniProt Q92830). The series can be described thus: Inhibition of human GCN5L2 (E726 to K837 residues) expressed in bacterial expression system by BROMOscan assay.
The subject of series [16] is OPM-2. The experiment in a line: Antitumor activity against human OPM2 cells xenografted in SCID-Beige mouse assessed as tumor growth inhibition at 30 mg/kg, po qd for 21 days measured twice per week during compound dosing relative to control. The series is classed as functional. The following applies: OPM-2, po, 504 h, read-out: TGI.
In series [17] the test system is Mus musculus. The series can be described thus: Toxicity in SCID-Beige mouse assessed as body weight loss at 30 mg/kg, po qd for 21 days measured during compound dosing relative to control. To be noted: in vivo, 504 h. In kind it is organism-based.

As a reminder, the IC50 is the concentration needed to halve the response being measured. One may read the half-life as how long it takes for the measured level to halve. One may read the Ki as a dissociation constant, usually derived from enzyme kinetics or from competition with a known ligand. Low readings indicate higher affinity, high ones lower affinity. A word on the inhibition: it is how much of the control response was suppressed.

The structures appear in SMILES notation.

Sequence of Bromodomain-containing protein 1 (O95696 whole entry, the tested form may be a part): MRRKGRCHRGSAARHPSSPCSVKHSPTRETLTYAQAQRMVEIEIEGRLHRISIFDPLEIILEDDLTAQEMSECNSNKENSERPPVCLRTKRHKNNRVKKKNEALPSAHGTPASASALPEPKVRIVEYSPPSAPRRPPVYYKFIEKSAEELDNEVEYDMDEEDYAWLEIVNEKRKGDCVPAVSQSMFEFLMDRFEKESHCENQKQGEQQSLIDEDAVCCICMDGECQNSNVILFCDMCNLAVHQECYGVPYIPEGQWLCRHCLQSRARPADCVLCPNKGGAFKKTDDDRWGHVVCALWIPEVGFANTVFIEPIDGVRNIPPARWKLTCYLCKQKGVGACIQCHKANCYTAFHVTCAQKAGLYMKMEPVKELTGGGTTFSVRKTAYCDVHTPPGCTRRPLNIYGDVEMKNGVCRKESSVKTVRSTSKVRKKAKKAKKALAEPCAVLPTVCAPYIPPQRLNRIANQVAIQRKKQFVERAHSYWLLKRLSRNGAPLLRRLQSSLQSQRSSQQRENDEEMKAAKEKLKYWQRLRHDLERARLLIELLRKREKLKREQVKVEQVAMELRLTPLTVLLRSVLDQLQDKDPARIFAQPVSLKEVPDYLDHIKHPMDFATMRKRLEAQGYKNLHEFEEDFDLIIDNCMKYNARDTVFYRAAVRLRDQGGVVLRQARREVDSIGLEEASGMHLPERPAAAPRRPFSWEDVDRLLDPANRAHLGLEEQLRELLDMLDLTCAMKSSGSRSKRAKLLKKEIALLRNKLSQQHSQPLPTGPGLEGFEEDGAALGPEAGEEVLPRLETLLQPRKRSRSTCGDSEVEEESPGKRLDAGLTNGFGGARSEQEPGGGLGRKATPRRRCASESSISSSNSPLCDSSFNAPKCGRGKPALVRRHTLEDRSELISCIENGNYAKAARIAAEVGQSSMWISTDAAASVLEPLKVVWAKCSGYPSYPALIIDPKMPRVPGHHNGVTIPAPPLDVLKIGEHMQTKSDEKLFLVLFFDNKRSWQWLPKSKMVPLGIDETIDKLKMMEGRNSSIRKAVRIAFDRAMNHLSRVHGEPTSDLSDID
Sequence of Histone acetyltransferase KAT2A (Q92830 whole entry, the tested form may be a part): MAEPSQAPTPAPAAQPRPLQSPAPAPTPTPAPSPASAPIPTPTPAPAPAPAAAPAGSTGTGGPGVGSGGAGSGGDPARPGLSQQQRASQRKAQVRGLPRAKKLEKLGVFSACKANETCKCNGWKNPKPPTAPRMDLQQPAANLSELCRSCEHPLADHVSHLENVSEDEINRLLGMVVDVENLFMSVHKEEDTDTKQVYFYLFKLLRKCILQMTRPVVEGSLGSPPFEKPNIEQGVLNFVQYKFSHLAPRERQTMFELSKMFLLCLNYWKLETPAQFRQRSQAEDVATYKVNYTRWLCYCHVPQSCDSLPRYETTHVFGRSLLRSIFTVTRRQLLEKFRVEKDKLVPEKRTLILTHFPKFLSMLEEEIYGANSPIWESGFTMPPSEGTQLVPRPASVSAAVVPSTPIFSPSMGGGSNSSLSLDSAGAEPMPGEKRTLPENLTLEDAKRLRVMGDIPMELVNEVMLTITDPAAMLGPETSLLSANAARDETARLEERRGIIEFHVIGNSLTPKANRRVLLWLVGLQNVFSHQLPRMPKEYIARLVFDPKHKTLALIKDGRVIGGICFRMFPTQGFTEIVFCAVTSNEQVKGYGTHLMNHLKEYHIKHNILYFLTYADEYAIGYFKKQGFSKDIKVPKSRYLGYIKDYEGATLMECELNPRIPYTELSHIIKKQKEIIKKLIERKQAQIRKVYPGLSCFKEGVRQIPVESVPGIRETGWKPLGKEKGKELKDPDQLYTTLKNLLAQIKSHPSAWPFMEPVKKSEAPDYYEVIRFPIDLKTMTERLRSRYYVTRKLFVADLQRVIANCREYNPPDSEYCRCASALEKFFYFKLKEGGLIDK

On to `Cc1[nH]c(-c2cc(S(C)(=O)=O)ccc2Oc2ccc(F)cc2F)c2c1C(=O)NCC2`, for which the half-inhibitory concentration (IC50) was above 1000 nM in series [1], 1000 nM at CREB-binding protein and above 1000 nM in series [4]. The same compound gave a half-life in series [2] of 1.3 h. The Ki in series [3] was 300 nM. The Activity with Mus musculus [5] lay within 1 to 3%. In addition, the inhibition against Peregrin (Homo sapiens) was determined as 98.6%.
For `Cc1[nH]c(-c2cc(NS(C)(=O)=O)ccc2Oc2ccccc2)c2c1C(=O)CCC2`, the 50% inhibitory concentration (IC50) in [6] is above 1000 nM; on Protein polybromo-1 it was above 1000 nM; in series [7], 1000 nM; in series [1], above 1000 nM; in [9], above 1000 nM; in [10], above 1000 nM. Moreover, the IC50 was 1000 nM at CREB-binding protein; above 1000 nM in series [12]; above 1000 nM in [4]; above 1000 nM in series [14]; above 1000 nM in [15]. The compound also gave an MTD in series [8] of 100 mg/kg/day. In series [2], this compound had a half-life of 0.6 h. Also, the inhibition in series [11] is 67%; against Peregrin (Homo sapiens), 100%. Further, the Ki in series [3] was determined as 33 nM. In addition, in the series with OPM-2 [13], the inhibition in vivo at 100 mg/kg came to 73%.
`Cn1cc(-c2cc(S(C)(=O)=O)ccc2Oc2ccc(F)cc2F)c2cc[nH]c(=O)c21`: the IC50 (in [6]; at Protein polybromo-1; in [7]; in series [10]; in series [12]; in series [14]) was above 1000 nM throughout. The compound also displayed a concentration for half-maximal inhibition (IC50) in [15] above 1000 nM. Besides, the inhibition in vivo at 30 mg/kg in the series with OPM-2 [16] was determined as 64%. For the same compound, the Activity with Mus musculus [17] fell in the range of 1 to 3%. The same compound had a half-life in series [2] of 2.5 h. Further, the inhibition was 88% in series [11] and 83% at Peregrin (Homo sapiens). In [3], this compound came in with a Ki of 98 nM.

The values above are taken from ChEMBL document CHEMBL4038268, “Methylpyrrole inhibitors of BET bromodomains” (Bioorg Med Chem Lett, 2017).
